Experimental data taken from paper PMC5028280 (Neuropharmacology, 2016).

What was measured:
[1] = target: T1, 5-HT2B (Homo sapiens, UniProt P41595); assay: NIMH PDSP secondary binding assay, 5-HT2B
[2] = target: GABA: PBR (Rattus norvegicus, UniProt P16257); assay: NIMH PDSP secondary binding assay, PBR; design: species or system human
[3] = target: T1, 5-HT2B; assay: 5-HT2B antagonism functional assay; format: cell-based
[4] = target: hERG (Homo sapiens, UniProt Q12809); assay: hERG channel assay; format: cell-based
[5] = tested on: male ICR mice; assay: Functional observational battery; format: in vivo, mouse; conditions: i.v.
Outline: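 Male ICR mice, each given one dose only, n=6 per dose; housed at 20–22°C on a 12-h light/dark cycle with food ad libitum. Approach and startle after observer interference were scored as categorical measures. Each compound's vehicle group was pooled into one vehicle group, and each dose was compared with it. Tests: Fisher's exact (categorical), Kruskal-Wallis (ordinal), one-way ANOVA (continuous).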

[6] = tested on: male ICR mice; assay: FOB, cannabinoid receptor antagonism of 3 mg/kg JWH-018 effects; format: in vivo, mouse; conditions: 3 mg/kg JWH-018 i.v. alone, or co-administration of 3 mg/kg rimonabant i.p.
[7] = tested on: male C57/Bl6J mice; assay: Drug discrimination, mice trained to discriminate 0.3 mg/kg JWH-018 from vehicle; format: in vivo, mouse
[8] = CNS Excitability domain, ↑ increase vs vehicle, ---- no significant effect
[9] = Muscle tone/Equilibrium domain, categorical, ---- no significant effect
[10] = Sensorimotor Reactivity domain, categorical, ---- no significant effect

T1 sequence (P41595 whole entry): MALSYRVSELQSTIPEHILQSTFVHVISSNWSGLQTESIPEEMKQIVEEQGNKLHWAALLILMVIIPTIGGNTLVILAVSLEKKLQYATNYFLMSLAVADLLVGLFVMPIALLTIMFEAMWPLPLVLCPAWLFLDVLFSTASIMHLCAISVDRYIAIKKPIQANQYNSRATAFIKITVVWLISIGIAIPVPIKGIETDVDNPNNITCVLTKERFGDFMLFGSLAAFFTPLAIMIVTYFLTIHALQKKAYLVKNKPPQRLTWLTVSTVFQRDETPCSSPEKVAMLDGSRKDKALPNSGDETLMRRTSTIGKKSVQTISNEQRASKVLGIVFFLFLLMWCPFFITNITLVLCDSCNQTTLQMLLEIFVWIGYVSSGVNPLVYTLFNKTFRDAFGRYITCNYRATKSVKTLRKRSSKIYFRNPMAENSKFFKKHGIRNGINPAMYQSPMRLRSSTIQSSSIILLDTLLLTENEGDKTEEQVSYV
Chain of hERG (Q12809 whole entry): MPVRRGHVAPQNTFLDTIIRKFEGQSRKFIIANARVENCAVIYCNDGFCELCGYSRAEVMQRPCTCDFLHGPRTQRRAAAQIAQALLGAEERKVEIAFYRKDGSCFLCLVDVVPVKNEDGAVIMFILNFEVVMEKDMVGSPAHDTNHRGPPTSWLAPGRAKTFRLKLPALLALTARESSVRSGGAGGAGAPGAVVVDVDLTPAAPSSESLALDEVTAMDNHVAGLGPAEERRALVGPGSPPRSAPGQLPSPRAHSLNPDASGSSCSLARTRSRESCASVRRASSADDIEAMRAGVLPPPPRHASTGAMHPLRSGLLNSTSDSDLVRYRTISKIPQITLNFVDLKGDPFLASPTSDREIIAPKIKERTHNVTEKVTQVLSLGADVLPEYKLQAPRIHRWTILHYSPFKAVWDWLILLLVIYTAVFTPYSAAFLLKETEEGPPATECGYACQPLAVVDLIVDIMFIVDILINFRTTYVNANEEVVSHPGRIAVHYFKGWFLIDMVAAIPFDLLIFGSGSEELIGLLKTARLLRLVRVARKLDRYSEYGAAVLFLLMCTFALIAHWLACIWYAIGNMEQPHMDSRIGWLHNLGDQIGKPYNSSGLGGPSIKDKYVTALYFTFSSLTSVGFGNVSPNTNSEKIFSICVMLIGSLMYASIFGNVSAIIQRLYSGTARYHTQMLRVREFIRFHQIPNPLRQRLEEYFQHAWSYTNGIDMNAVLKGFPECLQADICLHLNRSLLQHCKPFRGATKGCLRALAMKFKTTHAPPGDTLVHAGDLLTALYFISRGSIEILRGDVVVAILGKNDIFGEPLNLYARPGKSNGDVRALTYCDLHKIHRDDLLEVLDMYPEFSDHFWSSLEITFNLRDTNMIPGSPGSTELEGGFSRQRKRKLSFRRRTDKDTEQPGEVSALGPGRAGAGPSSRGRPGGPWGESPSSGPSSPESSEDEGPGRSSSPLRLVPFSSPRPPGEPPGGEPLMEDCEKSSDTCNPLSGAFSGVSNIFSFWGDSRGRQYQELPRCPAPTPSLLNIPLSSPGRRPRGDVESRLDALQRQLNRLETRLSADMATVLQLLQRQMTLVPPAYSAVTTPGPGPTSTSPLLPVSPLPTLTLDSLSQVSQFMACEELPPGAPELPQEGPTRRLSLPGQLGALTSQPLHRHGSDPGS
Chain of GABA: PBR (P16257 whole entry): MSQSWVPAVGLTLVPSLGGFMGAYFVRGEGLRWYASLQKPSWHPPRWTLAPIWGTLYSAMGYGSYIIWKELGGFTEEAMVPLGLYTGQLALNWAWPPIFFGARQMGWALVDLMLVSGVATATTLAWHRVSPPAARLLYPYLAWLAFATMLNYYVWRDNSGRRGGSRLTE

CCCCCn1cc(C(=O)c2cccc3ccccc23)c2ccccc21 [JWH-018, 1-pentyl-3-(1-naphthoyl)indole]
Ki [1]: 0.316 µM
Ki [2]: 0.673 µM
IC50 [3]: 33.2 µM
Emax ([3]; read-out: 5-HT2B Antagonism Emax): 100%
EC50 [4]: 236 µM
Emax ([4]; human, stably transfected cell line expressing hERG channels): 100%
hERG Channels Emax ([4]; inhibition of hERG channels, mean of 3 replicates): Full efficacy
FOB Home cage activity: doses with significant differences vs vehicle ([5]; CNS Activity domain, ↓ decrease vs vehicle, N = 6/dose): ↓ (0.1-3) mg/kg
FOB Clonus: doses with significant differences vs vehicle [5, 8]: ↑ (0.3) mg/kg
FOB Tail elevation: doses with significant differences vs vehicle [5, 8]: ↑ (1) mg/kg
FOB Tonus: doses with significant differences vs vehicle [5, 8]: ↑ (1) mg/kg
FOB Forelimb placing: doses with significant differences vs vehicle [5, 9]: (3) mg/kg
FOB Gait: doses with significant differences vs vehicle [5, 9]: (0.1-3) mg/kg
FOB Muscle tone: doses with significant differences vs vehicle [5, 9]: (0.1-3) mg/kg
FOB Posture: doses with significant differences vs vehicle [5, 9]: (0.1-3) mg/kg
FOB Approach response: doses with significant differences vs vehicle [5, 10]: (0.3-3) mg/kg
FOB Startle response: doses with significant differences vs vehicle [5, 10]: (3) mg/kg
Muscle tone in FOB antagonism study [6]: Hypertonia
Responding on the JWH-018-associated lever at the training dose ([7]; 0.3 mg/kg JWH-018): > 85%
Response rates compared to vehicle ([7]; 1 mg/kg JWH-018, 10 mg/kg THC, JWH-073 across the dose range tested): significantly decreased response rates
Substitution for the 0.3 mg/kg JWH-018 training dose ([7]; percentage of responses on JWH-018-associated lever, i.p.): fully and dose-dependently substituted
